ChEMBL document CHEMBL1143867, “Novel three-component synthesis and antiproliferative properties of diversely functionalized pyrrolines” (2008)
Activity calls are given as the source filed them. The calls are words filed in the database; no cut-off is given here.

Assays:
Jurkat [1] = assay: Induction of apoptosis in human Jurkat cells assessed as viable cells at 5 uM after 48 hrs by flow cytometry relative to control; type: functional; conditions: read-out: Activity
Outline: (§1)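 Jurkat human T-cell leukemia cells were exposed to compound for 48 h and then stained with annexin-V/propidium iodide for flow cytometry. Apoptotic and live cell percentages are expressed relative to a DMSO control. Values are mean ± SD from two independent experiments, each run in 3 replicates.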

Jurkat [2] = assay: Induction of apoptosis in human Jurkat cells after 48 hrs at 5 uM by flow cytometry relative to control; type: functional; outline: as §1
MCF7/AZ = assay: Antiproliferative activity against human MCF7/AZ cells after 48 hrs by MTT assay relative to control; type: functional, cell-based
Outline: (§2)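 Cells (HeLa cervical or MCF7/AZ breast adenocarcinoma) exposed to test agents 48 h; mixtures at final 100 μM, individual isomers at final 100, 50 and 5 μM. Viability read by MTT (mitochondrial dehydrogenase activity), expressed as % remaining viability vs DMSO control. Two independent experiments, each in 4 replicates; mean ± SD.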

HeLa = assay: Antiproliferative activity against human HeLa cells after 48 hrs by MTT assay relative to control; type: functional, cell-based; outline: as §2
Jurkat [3] = assay: Induction of apoptosis in human Jurkat cells assessed as viable cells at 50 uM after 48 hrs by flow cytometry relative to control; type: functional; conditions: read-out: Activity
Outline: (§3)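 Jurkat T-cell leukemia cells treated 48 h with test agents at 50 μM (podophyllotoxin reference at 5 μM). Flow cytometric annexin-V/propidium iodide staining scored % apoptotic cells and % live cells, each relative to DMSO control. Two independent experiments, each in 3 replicates; mean ± SD.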

Jurkat [4] = assay: Growth inhibition of human Jurkat cells at 50 uM by Trypan blue dye exclusion method; type: functional, cell-based
Jurkat [5] = assay: Induction of apoptosis in human Jurkat cells after 48 hrs at 50 uM by flow cytometry relative to control; type: functional; outline: as §3
Jurkat [6] = assay: Growth inhibition of human Jurkat cells assessed as decrease in cell count at 50 uM by Trypan blue dye exclusion method; type: functional, cell-based

Structure (SMILES)	viability at 5 µM (Jurkat [1]) [%]	Activity (Jurkat [2]) [%]	Activity (MCF7/AZ)	Activity (HeLa)	viability at 50 µM (Jurkat [3]) [%]	Activity (Jurkat [4])	Activity (Jurkat [5]) [%]	Activity (Jurkat [6])
COc1cc([C@@H]2c3cc4c(cc3[C@H](O)[C@H]3COC(=O)[C@H]23)OCO4)cc(OC)c1OC [PODOFILOX]	22	63	–	–	–	–	–	–
COc1ccc(S(=O)(=O)N2C(N)=C(C#N)[C@@H](c3ccccc3)[C@@H]2C(=O)c2ccc(Br)cc2)cc1 (relative stereo)	–	–	Active	Active	–	–	–	–
Cc1ccc(S(=O)(=O)N2C(N)=C(C#N)[C@@H](c3ccccc3)[C@@H]2C(=O)c2ccc(Br)cc2)cc1 (relative stereo)	–	–	Active	Active	96	Active	3	–
Cc1ccc(S(=O)(=O)N2C(N)=C(C#N)[C@@H](c3ccccc3)[C@H]2C(=O)c2ccc(Br)cc2)cc1 (relative stereo)	–	–	Active	Active	56	–	30	Active
COc1ccc(S(=O)(=O)N2C(N)=C(C#N)[C@@H](c3ccccc3)[C@H]2C(=O)c2ccc(Br)cc2)cc1 (relative stereo)	–	–	Active	Active	–	–	–	–
